Experimental data reported in ChEMBL document CHEMBL4033605 (J Nat Prod, 2017).
pIC50: −log10 of the molar value. Activity calls are given as the source filed them. No cut-off for these calls is given here. Where a SMILES comes first, the peptide text is derived from it.

Assays:
[1] = Cytotoxic activity against human H116 cells assessed as zone diffusion inhibition by measuring distance to perimeter (diffusion distance units) at 9 umol by disk diffusion soft agar colony inhibition assay (reference value: 0 unit); assay type: functional
LNCaP [2] = test: Cytotoxic activity against human LNCAP cells assessed as zone diffusion inhibition by measuring distance to perimeter (diffusion distance units) at 36 umol by disk diffusion soft agar colony inhibition assay (reference value: 0 unit); assay type: functional
CFU-GM [3] = test: Cytotoxic activity against human CFU-GM cells assessed as zone diffusion inhibition by measuring distance to perimeter (diffusion distance units) at 9 umol by disk diffusion soft agar colony inhibition assay (reference value: 0 unit); assay type: functional
MCF7 [4] = test: Cytotoxic activity against human MCF7 cells assessed as zone diffusion inhibition by measuring distance to perimeter (diffusion distance units) at 36 umol by disk diffusion soft agar colony inhibition assay (reference value: 0 unit); assay type: functional
[5] = target: Dipeptidyl peptidase 4 (Homo sapiens) (UniProt P27487); test: Inhibition of human recombinant DPP4 at <3.33 uM using H-Gly-Pro AMC substrate incubated for 30 mins by spectrophotometry
Chain of Dipeptidyl peptidase 4 (Homo sapiens) (P27487 whole entry, looked up, the tested form may be a part): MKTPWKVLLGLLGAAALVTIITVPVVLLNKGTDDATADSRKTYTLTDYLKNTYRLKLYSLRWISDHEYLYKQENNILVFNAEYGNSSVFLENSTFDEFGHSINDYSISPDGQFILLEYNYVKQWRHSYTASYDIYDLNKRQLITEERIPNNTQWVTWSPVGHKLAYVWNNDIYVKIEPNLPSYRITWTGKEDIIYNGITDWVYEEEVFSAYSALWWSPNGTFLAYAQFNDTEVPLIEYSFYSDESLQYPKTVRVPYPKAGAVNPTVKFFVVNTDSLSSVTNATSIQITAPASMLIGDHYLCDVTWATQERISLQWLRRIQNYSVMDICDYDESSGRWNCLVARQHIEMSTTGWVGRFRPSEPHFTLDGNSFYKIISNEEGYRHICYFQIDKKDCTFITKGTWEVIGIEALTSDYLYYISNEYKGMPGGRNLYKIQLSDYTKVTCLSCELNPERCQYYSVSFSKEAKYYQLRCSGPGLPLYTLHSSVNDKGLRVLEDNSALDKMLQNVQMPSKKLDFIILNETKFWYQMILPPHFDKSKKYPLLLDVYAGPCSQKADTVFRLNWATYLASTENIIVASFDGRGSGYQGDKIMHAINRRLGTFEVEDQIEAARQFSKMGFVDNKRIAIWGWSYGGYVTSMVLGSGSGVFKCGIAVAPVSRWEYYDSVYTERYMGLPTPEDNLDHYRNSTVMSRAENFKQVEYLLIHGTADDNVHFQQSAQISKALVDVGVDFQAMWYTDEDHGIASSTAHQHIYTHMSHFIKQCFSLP
Method in brief: (§1)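 Human recombinant DPP4 was assayed in 20 mM Tris-HCl pH 8.0 with 100 mM NaCl and 1 mM EDTA. Compound in DMSO was tested at 10 µM final, with three-fold serial dilutions down to 1.5 nM. H-Gly-Pro-AMC substrate was added as a 200 µM solution. After 30 min at 37 °C, fluorescence was read at excitation 355 and emission 455 nm. Background wells had no enzyme. All conditions were run in triplicate.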

CFU-GM [6] = test: Cytotoxic activity against human CFU-GM cells assessed as zone diffusion inhibition by measuring distance to perimeter (diffusion distance units) at 36 umol by disk diffusion soft agar colony inhibition assay (reference value: 0 unit); assay type: functional
LNCaP [7] = test: Cytotoxic activity against human LNCAP cells assessed as zone diffusion inhibition by measuring distance to perimeter (diffusion distance units) at 9 umol by disk diffusion soft agar colony inhibition assay (reference value: 0 unit); assay type: functional
[8] = Cytotoxic activity against human U251N cells assessed as zone diffusion inhibition by measuring distance to perimeter (diffusion distance units) at 36 umol by disk diffusion soft agar colony inhibition assay (reference value: 0 unit); assay type: functional
[9] = Cytotoxic activity against human H116 cells assessed as zone diffusion inhibition by measuring distance to perimeter (diffusion distance units) at 36 umol by disk diffusion soft agar colony inhibition assay (reference value: 0 unit); assay type: functional
[10] = target: Dipeptidyl peptidase 4 (Homo sapiens) (UniProt P27487); test: Inhibition of human recombinant DPP4 at 10 uM using H-Gly-Pro AMC substrate incubated for 30 mins by spectrophotometry; method in brief: as §1
MCF7 [11] = test: Cytotoxic activity against human MCF7 cells assessed as zone diffusion inhibition by measuring distance to perimeter (diffusion distance units) at 9 umol by disk diffusion soft agar colony inhibition assay (reference value: 0 unit); assay type: functional
CCRF-CEM [12] = test: Cytotoxic activity against human CEM cells assessed as zone diffusion inhibition by measuring distance to perimeter (diffusion distance units) at 9 umol by disk diffusion soft agar colony inhibition assay (reference value: 0 unit); assay type: functional
HCT-116 = test: Cytotoxic activity against human HCT116 cells incubated for 48 hrs by MTT assay; assay type: functional, cell-based; settings: HCT-116, 48 h
[13] = Cytotoxic activity against human H125 cells assessed as zone diffusion inhibition by measuring distance to perimeter (diffusion distance units) at 9 umol by disk diffusion soft agar colony inhibition assay (reference value: 0 unit); assay type: functional
OVCAR-5 = test: Cytotoxic activity against human OVCAR5 cells assessed as zone diffusion inhibition by measuring distance to perimeter (diffusion distance units) at 36 umol by disk diffusion soft agar colony inhibition assay (reference value: 0 unit); assay type: functional
CCRF-CEM [14] = test: Cytotoxic activity against human CEM cells assessed as zone diffusion inhibition by measuring distance to perimeter (diffusion distance units) at 36 umol by disk diffusion soft agar colony inhibition assay (reference value: 0 unit); assay type: functional
[15] = Cytotoxic activity against human H125 cells assessed as zone diffusion inhibition by measuring distance to perimeter (diffusion distance units) at 36 umol by disk diffusion soft agar colony inhibition assay (reference value: 0 unit); assay type: functional
PANC-1 = test: Cytotoxic activity against human PANC1 cells assessed as zone diffusion inhibition by measuring distance to perimeter (diffusion distance units) at 36 umol by disk diffusion soft agar colony inhibition assay (reference value: 0 unit); assay type: functional
[16] = Cytotoxic activity against human U251N cells assessed as zone diffusion inhibition by measuring distance to perimeter (diffusion distance units) at 9 umol by disk diffusion soft agar colony inhibition assay (reference value: 0 unit); assay type: functional
NCI-H460 = test: Cytotoxic activity against human H460 cells incubated for 48 hrs by MTT assay; assay type: functional, cell-based; settings: NCI-H460, 48 h

Row | Structure (SMILES) | inhibition zone (IZ) [1] [U] | inhibition zone (IZ) (LNCaP [2]) [U] | inhibition zone (IZ) (CFU-GM [3]) [U] | inhibition zone (IZ) (MCF7 [4]) [U] | inhibition [5] | inhibition zone (IZ) (CFU-GM [6]) [U] | inhibition zone (IZ) (LNCaP [7]) [U] | inhibition zone (IZ) [8] [U] | inhibition zone (IZ) [9] [U] | inhibition [10] [%] | inhibition zone (IZ) (MCF7 [11]) [U] | inhibition zone (IZ) (CCRF-CEM [12]) [U] | pIC50 (HCT-116) | inhibition zone (IZ) [13] [U] | inhibition zone (IZ) (OVCAR-5) [U] | inhibition zone (IZ) (CCRF-CEM [14]) [U] | inhibition zone (IZ) [15] [U] | inhibition zone (IZ) (PANC-1) [U] | inhibition zone (IZ) [16] [U] | pIC50 (NCI-H460)
1 | CC[C@H](C)[C@@H]1NC(=O)[C@@H]2CCCN2C(=O)[C@H](Cc2ccccc2)NC(=O)[C@H](C(C)C)NC(=O)[C@H](CC(C)C)NC(=O)[C@@H]2CCCN2C(=O)[C@@H]2CCCN2C(=O)[C@H](Cc2ccccc2)NC1=O (cyclo(LVFPIFPP)) | 200 | 500 | 400 | 500 | inactive | 700 | 300 | 500 | 600 | 15.7 | 300 | 350 | > 5.00 | 300 | 200 | 600 | 550 | 200 | 300 | –
2 | COc1cccc2c1C(=O)c1c(O)c3c(c(O)c1C2=O)C[C@@](O)(C(=O)CO)C[C@@H]3O[C@H]1C[C@H](N)[C@H](O)[C@H](C)O1 [DOXORUBICIN] | – | – | – | – | – | – | – | – | – | – | – | – | – | – | – | – | – | – | – | 6.70
